Screening results as filed in PubChem BioAssay.
Only some compounds are listed: those with a hit (about 1.3% of all), similar ones and a draw of the others.
PP1 inh: PP1-alpha phosphatase inhibitors, primary screen, counter-screen for PP5 inhibitor project, biochemical, fluorescence, OMFP substrate, single point | hit rate 0.9% among 320,000 | inhibition, % at 6.7 µM | purified PP1alpha;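 active = inhibition above the mean inhibition of all tested compounds plus 3 SD, computed separately for each screening campaign, cut at about 15% in these data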
NR2E3 ag-1: NR2E3 agonists in two-hybrid cells, primary screen, cell-based, luminescence, CHO-S, Gal4-NCOR/VP16-NR2E3; Photoreceptor-specific nuclear receptor (Homo sapiens), Q9Y5X4; AID 602229, 2012; luciferase; inhibition of corepressor binding, % at 3.98 µM; hit rate 0.35% among 360,000;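 active = inhibition above the mean of all tested compounds plus 3 SD, cut at about 70% in these data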;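 also: 0% = DMSO with NR2E3 transfected cells and 100% = cells lacking NR2E3 construct; higher means lower luciferase signal from less NR2E3 corepressor binding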
NR2E3 ag-2: inhibitors of NR2E3-RetCOR corepressor binding, primary screen, NR2E3 agonist project, biochemical, TR-FRET, GST-NR2E3, biotin-RetCOR. Photoreceptor-specific nuclear receptor (Homo sapiens), Q9Y5X4. 1536-well. inhibition of corepressor binding, % at 4.78 µM. hit rate 0.12% among 320,000. AID 2300, 2010;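 active = percent inhibition above the cutoff of mean plus 3 SD of all tested compounds, set per screening campaign, cut at about 20% in these data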;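 also: 0% = DMSO wells and 100% = biotin wells as full block of FRET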
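system = GST-tagged NR2E3 plus biotinylated RetCOR corepressor | input = 1.35 nM GST-NR2E3 | also added = 7 nM biotin-RetCOR | schedule = 5 h incubation at 4 °C | measured by = TR-FRET with europium anti-GST and streptavidin-D2, 340 nm excitation | read-out = percent loss of FRET ratio relative to control wells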
PP5 primary: PP5 phosphatase inhibitors, primary screen, biochemical, fluorescence. Serine/threonine-protein phosphatase 5 (Homo sapiens), P53041. purified PP5c, OMFP substrate fluorescence. inhibition, % at 6.7 µM. hit rate 0.18% among 320,000;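 active = inhibition above the campaign's mean inhibition across all tested compounds plus 3 SD, cut at about 9.5% in these data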;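 also: 0% = DMSO only and 100% = 100 µM cantharidin control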
Target sequence (P53041 whole entry, looked up): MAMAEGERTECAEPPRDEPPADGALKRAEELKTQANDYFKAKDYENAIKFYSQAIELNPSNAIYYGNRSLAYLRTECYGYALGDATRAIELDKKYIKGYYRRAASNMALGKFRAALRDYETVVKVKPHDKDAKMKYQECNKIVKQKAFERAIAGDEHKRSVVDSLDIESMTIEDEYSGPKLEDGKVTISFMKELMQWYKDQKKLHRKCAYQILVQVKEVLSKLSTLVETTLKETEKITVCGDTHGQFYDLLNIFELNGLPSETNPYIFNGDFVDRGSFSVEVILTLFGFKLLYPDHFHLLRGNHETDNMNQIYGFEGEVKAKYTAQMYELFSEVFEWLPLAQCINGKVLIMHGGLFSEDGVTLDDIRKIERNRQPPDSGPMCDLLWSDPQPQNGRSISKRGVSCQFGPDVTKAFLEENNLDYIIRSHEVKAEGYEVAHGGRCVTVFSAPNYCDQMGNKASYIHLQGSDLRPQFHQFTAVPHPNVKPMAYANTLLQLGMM
PP1 confirm: PP1 phosphatase inhibitors, confirmation, biochemical, fluorescence, OMFP substrate, triplicate; inhibition, % at 6.7 µM; AID 2358, 2010; shares compounds with PP1 inh; hit rate 52% among 1,900; purified PP1alpha;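 active = mean PP1 inhibition above a set limit taken from the earlier primary screen, cut at about 15% in these data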
PP5 inh counter: PP5 phosphatase inhibition by PP1 hits, confirmation, counter-screen for PP1 inhibitor project, biochemical, fluorescence, triplicate | shares compounds with PP1 inh | purified PP5c, OMFP fluorescence | inhibition, % at 6.7 µM | hit rate 4% among 1,900 | AID 2360, 2010;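 active = mean PP5 inhibition over triplicate wells above about 9.5% taken from the earlier PP1 screen, limit read from the data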
* hit, by the source's call; nt = not tested or not shown.

SMILES | PP1 inh | NR2E3 ag-1 | NR2E3 ag-2 | PP5 primary | PP1 confirm | PP5 inh counter
O=C(N/N=C/c1ccc([N+](=O)[O-])o1)c1cc(-c2ccc(-c3ccccc3)cc2)nc2ccccc12 | 27* | -149 | -1 | 4 | 29* | 4
CCCC(=O)NC(c1ccccc1OC)c1ccc2cccnc2c1O (centres undefined) | -3 | -32 | 1 | -1 | nt | nt
CN1CCN(C(=O)c2ccc3c(Cl)c4c(nc3c2)CCCC4)CC1 | -1 | -11 | 0 | 2 | nt | nt
Cc1nn(-c2ccc(Cl)cc2)c(Cl)c1/C=N/NC(=O)c1ccc(NS(=O)(=O)c2cccs2)cc1 | 19* | -18 | -1 | 2 | 15 | 1
CCN1/C(=C/C=C/C=C/C=C/c2sc3ccccc3[n+]2CC)Sc2ccccc21 | 20* | -13 | 4 | -2 | 39* | 0
C#CCOCCOCCOCCNc1nc(N2CCN(C(=O)CCCCCCCCCCNC(=O)[C@@H](CCSC)n3cc(CCO)nn3)CC2)nc(N2CCN(C(=O)CCCCCCCCCCNC(=O)[C@H]([C@@H](C)CC)n3cc(CCCCN=C(N)N)nn3)CC2)n1 | 55* | 2 | 2 | 3 | 49* | 0
O=C(Cn1c(=O)n(Cc2ccco2)c(=O)c2c3c(sc21)CCCCC3)Nc1ccccc1 | 8 | -5 | -3 | 5 | nt | nt
COc1ccc(OC)c(S(=O)(=O)N/N=C\c2ccc3c(c2)OCO3)c1 | 3 | 5 | 3 | -2 | nt | nt
COCCNC(=O)C1(C)CCCN(C(=O)Cc2ccc3ccccc3c2)C1 (centres undefined) | nt | -33 | nt | nt | nt | nt
O=C(c1cc(COc2ccc3ncccc3c2)on1)N1CCC(O)CC1 | -2 | -26 | 1 | -1 | nt | nt
O=C(NCc1ccccc1)c1cc(C2COCCN2C(=O)CCc2ccccc2)on1 (centres undefined) | nt | 1 | nt | nt | nt | nt
Cc1nnc(SCc2nnc(-c3cccs3)o2)n1Cc1ccccc1 | 0 | -13 | 2 | -1 | nt | nt
O=C(C1=C(O)C(=O)N(CCN2CCOCC2)C1c1ccc(Br)cc1)c1cc2ccccc2o1 (centres undefined) | 23* | 13 | 18 | 3 | 12 | 3
Cc1ccc2[nH]c(C(=O)N3CCN(C(c4ccccc4)c4ccccc4)CC3)cc2c1 | 6 | 11 | -4 | -1 | nt | nt
COc1cc([N+](=O)[O-])cc(/C=N/NC(=O)c2ccc(NC(=O)c3ccc(C)cc3)cc2)c1O | nt | -30 | nt | nt | nt | nt
CCCCCCCC/C=C\CCCCCCCC(=O)NCCc1ccc(O)c(O)c1 | 16* | 5 | 5 | 15* | 8 | 2
O=C(CSc1ccccc1F)NC(=O)c1ccccc1Br | nt | -7 | nt | nt | nt | nt
O=C(Nc1nnc(C2CC2)o1)c1ccc(S(=O)(=O)N2CCCc3ccccc32)cc1 | 33* | 47 | 4 | 2 | 31* | 1
O=C(C1CCN(S(=O)(=O)c2cccc3nsnc23)CC1)N1CC=C(c2ccccc2)CC1 | 4 | 6 | 1 | -1 | nt | nt
O=C(CC(NC(=O)c1ccccc1Cl)c1ccccc1)NCCc1ccc(Cl)cc1 (centres undefined) | 19* | -6 | -1 | -2 | 6 | -1
CC1=C(C(=O)OCc2ccccc2)C(c2ccc(-c3ccccc3)cc2)NC(=O)N1CCCCCC(=O)O (centres undefined) | 19* | 18 | 4 | -1 | 3 | -4
COc1ccccc1N=Nc1ccc(O)c2ncccc12 | 19* | -52 | 1 | 7 | 16* | 5
